Measurements reported in paper PMC5147544 (Science signaling, 2016).

Assays:
Neuro2A cells = Neuro2A cells (Mus musculus, UniProt P30731); assay: Neurite outgrowth assay; format: cell-based; conditions: 1 μM peptide, 16 to 20 hours at 37°C, protease inhibitor cocktail; Fig. 3A
How it was run: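 Neuro2A cells were plated on poly-L-lysine, 20,000 per well, in 10% FBS medium. Next day, in serum-free medium, cells got 1 μM peptide or vehicle with protease inhibitors for 16–20 h at 37°C. Sequential 40× images covered ~300–500 cells, with repeats on different days. Blinded scoring: a cell counted positive if its neurite was longer than twice the cell diameter.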

[1] = intracerebroventricular administration; cited from earlier work
[2] = biological target: endogenous mouse GPR83 in brain (hypothalamus, hippocampus, PVN) (mouse (endogenous in hypothalamus, hippocampus)) (UniProt P30731); assay: radioligand binding
Sequence of endogenous mouse GPR83 in brain (hypothalamus, hippocampus, PVN) (mouse (endogenous in hypothalamus, hippocampus)) (P30731 18-423): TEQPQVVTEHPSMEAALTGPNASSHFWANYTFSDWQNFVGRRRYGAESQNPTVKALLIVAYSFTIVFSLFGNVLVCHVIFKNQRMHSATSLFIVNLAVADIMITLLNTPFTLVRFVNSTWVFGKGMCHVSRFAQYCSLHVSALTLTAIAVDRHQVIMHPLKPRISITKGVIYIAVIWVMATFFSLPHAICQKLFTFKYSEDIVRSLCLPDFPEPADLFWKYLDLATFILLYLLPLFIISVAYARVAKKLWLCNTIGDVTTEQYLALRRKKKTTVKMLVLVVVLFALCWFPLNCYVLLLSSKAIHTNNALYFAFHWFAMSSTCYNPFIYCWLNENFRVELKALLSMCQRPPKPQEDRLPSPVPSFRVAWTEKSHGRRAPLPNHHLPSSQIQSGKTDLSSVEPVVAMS

[3] = biological target: mouse hypothalamic membranes (Mus musculus, UniProt P30731); assay: Displacement of [125I]Tyr-rPEN binding in mouse hypothalamic membranes; conditions: [125I]Tyr-rPEN 3 nM, membranes 30 μg, peptide 0 to 10 μM; Fig. 1C
Sequence of mouse hypothalamic membranes (P30731 18-423): as above

hGPR83 [4] = biological target: T1, hGPR83 (Homo sapiens, UniProt Q9NYM4); assay: Displacement of [125I]Tyr-rPEN binding to CHO hGPR83 cell membranes; conditions: Fig. 4D
T1 sequence (Q9NYM4 17-423): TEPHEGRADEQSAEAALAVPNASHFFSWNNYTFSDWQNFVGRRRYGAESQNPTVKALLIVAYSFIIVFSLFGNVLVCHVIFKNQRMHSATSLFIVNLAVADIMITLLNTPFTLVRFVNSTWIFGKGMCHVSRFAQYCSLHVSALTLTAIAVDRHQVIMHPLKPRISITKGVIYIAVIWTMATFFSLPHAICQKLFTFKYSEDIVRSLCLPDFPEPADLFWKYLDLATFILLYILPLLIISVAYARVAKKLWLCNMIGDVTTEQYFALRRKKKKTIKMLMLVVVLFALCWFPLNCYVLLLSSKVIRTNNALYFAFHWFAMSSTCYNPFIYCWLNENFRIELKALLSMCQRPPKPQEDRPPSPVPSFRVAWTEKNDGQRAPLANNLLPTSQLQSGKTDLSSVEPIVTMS
How it was run: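 Membranes were prepared from CHO cells expressing untagged hGPR83 by homogenising in ice-cold 20 mM tris-Cl, 250 mM sucrose, 2 mM EGTA, 1 mM MgCl₂ (pH 7.4), then spinning at 27,000g. Membranes (50 μg) were incubated 1 h at 37°C in 50 mM tris-Cl (pH 7.4) plus protease inhibitors with 3 nM [¹²⁵I]Tyr-rPEN and competitor peptide (0 to 10 μM). Samples were filtered on GF/B, washed three times with ice-cold buffer and counted by scintillation.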

[5] = [35S]GTPγS binding in membranes from control CHO cells; format: biochemical, Chinese hamster; conditions: membranes 20 μg, CHO alone; Fig. 4E
How it was run: (§1)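 Membranes (20 μg) were incubated 1 h at 30°C with peptide (0 to 1 μM final), 2 mM GDP and 0.5 nM [³⁵S]GTPγS. Buffer was 50 mM Hepes, 5 mM MgCl₂, 100 mM NaCl, 1 mM EDTA (pH 7.4) with protease inhibitors. Nonspecific binding was taken with 10 μM cold GTPγS, and basal as GDP without ligand. Samples were filtered on GF/B, washed three times with ice-cold 50 mM tris-Cl and counted by scintillation.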

hGPR83 [6] = biological target: T1, hGPR83; assay: [35S]GTPγS binding in membranes from CHO hGPR83 cells; format: biochemical; conditions: membranes 20 μg; Fig. 4E
How it was run: as §1

Sequence of Neuro2A cells (P30731 18-423): as the sequence (P30731 18-423) above

With “mbigLEN: mouse bigLEN, proSAAS-derived neuropeptide that activates GPR171 (LENPSPQAPARRLLPP; Big LEN; UniProt Q9QXV0 243-258, looked up)” as the substance, how does the number of neurites (Neuro2A cells) read?
Its number of neurites is “significantly increased”.

With “PEN: proSAAS-derived peptide PEN, species form not stated at this place (AADHDVGSELPPEGVLGALLRV; PEN; UniProt Q9UHG2 221-242, looked up)” as the substance, how does the “effect on food intake” value [1] read?
The value was “did not elicit a significant effect”.

For “N-terminally tyrosinated, radioiodinated rat PEN (peptide)”, which Kd [2] is on record?
The Kd was 8 nM.

For “rSAAS: rat SAAS, proSAAS-derived peptide (ARPVKEPRSLSAASAPLAETSTPLRL; Big SAAS; UniProt Q9QXU9 34-59, looked up)”, which number of neurites (Neuro2A cells) is on record?
Its number of neurites is “significantly increased”.

With LENPSPQAPA [rlittleLEN] as the substance, how does the “competition for [125I]Tyr-rPEN binding” value [3] read?
The value was “did not compete for binding”.

With neuropeptide Y [NPY] as the substance, how does the “displacement of [125I]Tyr-rPEN” value (hGPR83 [4]; 10 μM NPY, not significant (one-way ANOVA, P = 0.37)) read?
The value was ~ 20%.

And the “displacement of [125I]Tyr-rPEN” value (hGPR83 [4]; NPY at concentrations below 1 μM, [125I]Tyr-rPEN 3 nM, membranes 50 μg)?
The value was “did not displace”.

What about the GTPγS binding [5] of the same substance?
The GTPγS binding was “small increase”.

What about the GTPγS binding (hGPR83 [6]) of the same substance?
Its GTPγS binding is “small increase”.

Which “effect on food intake” value [1] does the source give for “bigLEN: proSAAS-derived peptide bigLEN, species form not stated at this place (LETPAPQVPARRLLPP; Big LEN; UniProt Q9UHG2 245-260, looked up)” here?
Its value is “did not elicit a significant effect”.
